Compound activity from PubChem BioAssay.
Most compounds without a hit are left out; they make up all but 9.5% or so of the library.
Htt clearance: mutant huntingtin protein clearance. inhibition, % at 1.5 µM. HeLa Exon1htt(103Q)mCFP, aggregate imaging; zero = plate's median compound well. 47,000 tested, 0.42% active. AID 853;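 active = inhibition of aggregate fluorescence above about 70%, also judged a hit by eye on the cell image, limit read from the data, passing the limit was not always enough; inconclusive = no rule stated for this call; inactive = not judged a hit on image review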;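 also: cells exposed to compound for three days before fixation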
HEK293 NFkB inh: inhibitors of the PMA/ionomycin-induced NF-kB reporter in HEK293 cells | HEK-293 NF-kB luciferase reporter, luminescence | inhibition, % at 3 µM | 62,000 tested, 0.21% active | AID 465;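 active = inhibition above the mean of all tested compounds plus 3 SD, cut at about 40% in these data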;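 also: 0% = stimulated DMSO wells and 100% = 10 µM reference inhibitor 5653914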
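Reagent: PMA plus ionomycin mix as NF-kB-activating stimulus. Assay system: NF-kB luciferase reporter HEK-293 cells. Technique: luminescence from luciferase substrate reagent. Incubation: 1 h compound pre-incubation, 16 h PMA/ionomycin at 37 °C. Benchmarks: DMSO only as uninhibited control, 10 µM reference inhibitor as full inhibition. Repeats: tested once.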
Jurkat viability: reduces viability or proliferation of Jurkat cells; Jurkat E6.1 viability, ATP luminescence, 48 h; inhibition, % at 4 µM; 56,000 tested, 1.2% active; AID 463;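 active = inhibition above the mean inhibition of all tested compounds plus 3 SD, cut at about 28% in these data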
M1 antagonist: M1 muscarinic receptor (rat) antagonism; P08482; CHO-M1 cells, Fluo-4 calcium, ACh EC80 antagonist mode; stronger effect = lower value; B-score at 10 µM; 64,000 tested, 3.4% active;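 active = calcium fluorescence response, raw or row-and-column corrected B-score, differing from the plate sample mean either way at a set confidence level, mostly lower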
M1 ag: agonists of M1 muscarinic receptor; 64,000 tested, 3% active; B-score at 10 µM; CHO-M1 cells, Fluo-4 calcium fluorescence, agonist mode; stronger effect = higher value; AID 626;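 active = fluorescence rise, raw or as B-score row- and column-corrected plate score, outside the 99.7% band of its plate's samples, either direction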
D1 mod: D1 dopamine receptor (human) allosteric modulation | HEK293 D1, CRE-luciferase, dopamine EC30 potentiation; actives deviate in either direction | P21728 | B-score at 10 µM | 58,000 tested, 5.9% active;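 active = luminescence count or its row- and column-corrected plate score outside the 99.7% band of the plate's sample wells, on either side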
Target sequence (P21728 whole entry, looked up): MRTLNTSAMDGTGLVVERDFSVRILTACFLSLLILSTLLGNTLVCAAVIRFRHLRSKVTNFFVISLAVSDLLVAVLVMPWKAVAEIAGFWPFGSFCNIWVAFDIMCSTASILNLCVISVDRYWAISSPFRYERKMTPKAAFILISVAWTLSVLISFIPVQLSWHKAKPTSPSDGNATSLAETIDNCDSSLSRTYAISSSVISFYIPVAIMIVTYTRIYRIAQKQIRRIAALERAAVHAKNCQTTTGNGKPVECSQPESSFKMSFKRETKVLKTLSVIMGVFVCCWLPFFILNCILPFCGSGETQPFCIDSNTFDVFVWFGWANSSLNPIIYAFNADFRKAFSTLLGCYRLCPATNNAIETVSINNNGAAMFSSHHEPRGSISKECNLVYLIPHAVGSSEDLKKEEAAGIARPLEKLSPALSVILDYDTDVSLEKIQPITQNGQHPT
M1 agonist conf: rat M1 muscarinic agonism, confirmation | shares compounds with M1 ag | CHO-M1 cells, Fluo-4 calcium fluorescence, agonist mode; actives lie on both sides | fluorescence change (max-min) at 10 µM | 1,700 tested, 19% active;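 active = fluorescence change differs from the solvent-only DMSO control mean at a set confidence level in both duplicate runs; inconclusive = differs from solvent-only control mean in just one of two runs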;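 also: an EC20 dose of acetylcholine follows compound addition during the same imaging run; raw fluorescence intensity difference in instrument units with no normalization to controls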
M4 agonist ctr: activates rat M4 receptor in counter-screen for M1 agonists | shares compounds with M1 ag | CHO M4/Gqi5 cells, Fluo-4 calcium fluorescence, agonist mode; actives lie on both sides | fluorescence change (max-min) at 10 µM | 1,700 tested, 9% active | AID 1741;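 active = fluorescence change differing from the plate's solvent-only control wells at 99.7% confidence in both duplicates, whether higher or lower; inconclusive = differs from solvent controls in only one of two duplicates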
* = called active by the depositor; ? = inconclusive; / = not tested or not shown.

SMILES	Htt clearance	HEK293 NFkB inh	Jurkat viability	M1 antagonist	M1 ag	D1 mod	M1 agonist conf	M4 agonist ctr
CCN(C(=O)COc1cc(=O)n(CC)c2ccccc12)c1cccc(Cl)c1	-33.0	3.5	1.4	-0.745	4.36*	-0.608	-15.3	-27.5
CC(=O)C(C)Oc1ccc2c3c(c(=O)oc2c1)CCCCC3 (centres undefined)	-3.1	-24.5	-2.2	-0.294	-0.6	1.49	/	/
Cc1cccc(-n2c(C)cc(/C=N/n3cnnc3)c2C)c1	-2.7	/	/	/	/	/	/	/
Cc1cccc2cc3c(N)c(C(=O)N4CCOCC4)sc3nc12	41.4	2.7	75.5*	-0.369	6.99*	-1.97	?	30.8
O=C(NCCCO)Nc1ccc2nc(-c3ccco3)c(-c3ccco3)nc2c1	24.0	/	/	/	/	/	/	/
CC(=O)c1c(C)[nH]c(C(=O)CSc2nnc(-c3ccco3)n2Cc2ccccc2)c1C	/	15.4	3.9	-0.941	2.62*	-0.37	-6.58	-33.8
CN(C)C(=O)CSc1nnc(Cc2ccc([N+](=O)[O-])cc2)o1	34.0	/	/	/	/	/	/	/
Cc1ccc(S(=O)(=O)NC(=O)c2cc(C)n(CCCn3ccnc3)c2C)cc1	/	24.7	4.6	0.499	-0.314	-0.76	/	/
Nc1c(C(=O)NCC2CCCO2)c2nc3ccccc3nc2n1-c1ccccc1 (centres undefined)	2.7	19.5	-1.8	-2.72	11.4*	-1.61	?	-69.8
CCOC(=O)N1CC=C2C(C#N)=C(N)C(C#N)(C#N)[C@H](c3ccc(OCC)c(OCC)c3)[C@H]2C1	10.9	9.3	5.1	0.492	0.266	0.792	/	/
CN(C)CCCN(C(=O)c1cccs1)c1nc(-c2ccccc2)cs1	-21.8	9.0	-4.5	-8.72*	13.7*	-4.75*	27.5	-23.9
CCN(CC)S(=O)(=O)c1ccc(/C(O)=C2/C(=O)C(=O)N(CCOC)C2c2ccccc2)cc1 (centres undefined)	/	7.2	0.4	-0.919	32.9*	0.951	-21.2	-27.1
CC(C)N(Cc1nc(-c2ccc(Cl)cc2)no1)C(=O)CCC1CCCC1	-49.3	2.7	6.0	0.0266	3.39*	-0.446	?	-45.1
CCN=C(NCC)SC1CC(=O)N(c2cccc(OC)c2)C1=O (centres undefined)	/	10.7	2.4	-0.507	2.16	-0.00351	/	/
N#Cc1nc(-c2cccs2)oc1NCc1ccccc1	30.9	/	/	0.151	-0.518	/	/	/
COc1ccc(CCNc2oc(-c3ccccc3OC)nc2C#N)cc1OC	/	23.8	-1.8	0.353	3.57*	3.07	-21.7	-73.8*
COc1ccccc1Nc1nc(N)nc(CSc2nc(C)cc(C)n2)n1	-50.5	15.4	-4.2	-0.182	0.749	3.81	/	/
O=S(=O)(Nc1cnc2ccccc2c1)N1CCCCCC1	/	1.2	17.3	-1.62	-2.53*	0.352	-12.7	-16.6
O=C(Nc1cccc(-c2cn3cccnc3n2)c1)c1ccc2c(c1)OCO2	/	10.8	/	0.722	3*	0.0358	?	?
N#C/C(C(=O)NCc1ccco1)=C1/SC(Cc2ccc(F)cc2)C(=O)N1c1ccccc1 (centres undefined)	/	/	/	0.195	2.4*	-0.499	-21	?
Oc1ccccc1C1Nc2cccc3cccc(c23)N1	-46.7	9.7	3.3	0.0336	2.72*	-0.285	?	-22.3
Cc1c(NC(=O)c2cccc(F)c2)c(=O)n(-c2ccccc2)n1C	/	2.8	-2.6	-6.54*	8.89*	-0.706	-14.4	?
CCOC(=O)CC1=C(C(=O)OCC)C(c2ccc(OC)cc2OC)C(C#N)=C(N)O1 (centres undefined)	/	13.3	4.1	1	6.99*	1.02	-1.69	-43.2
COc1ccc(CNC(=O)CSc2ncnc3nc[nH]c23)cc1	16.9	10.7	11.4	-0.831	31.2*	0.0413	?	-63.1
COc1ccc(S(=O)(=O)N2CC3C4C=CC(C4)C3C2)cc1 (centres undefined)	3.5	-5.8	-0.4	0.907	-0.32	/	/	/
SMILES	Htt clearance	HEK293 NFkB inh	Jurkat viability	M1 antagonist	M1 ag	D1 mod	M1 agonist conf	M4 agonist ctr
O=S(=O)(Nc1ccc(-c2cn3ccsc3n2)cc1)c1ccc2c(c1)OCCO2	-42.6	19.9	-0.5	-0.592	-1.19	/	/	/
CCOC(=O)c1c(NC(=O)CSc2nnc(-c3ccccc3C)n2C)sc(C(C)=O)c1C	75.8*	12.3	15.7	-5.18*	2.36*	0.577	-9.58	?
CCCn1c(=O)c2ccccc2n2c(SCC(=O)NCc3cccs3)nnc12	/	11.8	5.5	0.0384	0.895	-2.14	/	/
COc1cc(OC)cc(-c2cc3nc4c(c(N5CCN(c6ncccn6)CC5)n3n2)CCCC4)c1	/	18.8	-0.6	-0.0171	-0.0335	/	/	/
O=C(OCC#CCSc1nnc(-c2cccc3ccccc23)o1)c1cccs1	-7.8	11.0	9.6	-1.14	18.3*	0.0942	?	-29.9
Cc1cc(N2CCN(c3ccccc3)CC2)n2c(n1)nc1ccccc12	/	-2.4	3.7	-0.407	7.49*	0.356	-31.7*	-63.1
CC(CN1CCOCC1)(NS(=O)(=O)c1ccccc1)c1ccccc1 (centres undefined)	3.4	9.4	-2.5	-0.0886	17.5*	-0.397	?	-37.4
O=C(N1CCOCC1)C1(c2ccccc2)CCCCC1	-23.0	10.9	0.7	0.166	-0.178	1.11	/	/
COc1cccc2c1OC1(C)CC2NC(=O)N1c1cccc(C(=O)Nc2ccc3c(c2)OCCO3)c1 (centres undefined)	/	5.0	/	0.454	7.83*	-1.11	-16.2	?
Cc1noc(/C=C/N(C)C)c1S(=O)(=O)N1CCCC(C(=O)NCCC2=CCCCC2)C1 (centres undefined)	22.0	13.2	-7.7	1.41	-0.0926	-0.0166	/	/
CN1C(=O)CSc2ccc(NC(=O)N3CCN(c4ccccn4)CC3)cc21	/	6.6	4.2	-0.764	-1.06	-1.43	/	/
O=C(OC(C(=O)NCC1CCCO1)c1ccc(F)cc1)c1ccco1 (centres undefined)	7.0	11.2	2.1	-0.0539	0.0351	-0.631	/	/
Nc1ccc(C(=O)OCc2nc3c(ccc4ccccc43)[nH]2)cc1	52.6	/	/	/	/	/	/	/
O=C(Nc1ccc2c(c1)OCCO2)NC1(C(F)(F)F)Oc2ccccc2O1	-123.0	12.2	24.9	-1.68	0.095	-3*	/	/
CS(=O)(=O)Nc1ccc(C(=O)Nc2ccccc2C(=O)N2CCCC2)cc1	-4.8	15.6	-2.8	-0.177	-0.00908	-0.0069	/	/
Cc1ccc(/C=c2\s/c(=C(/C#N)C(=O)N3CCCC3)n(Cc3ccco3)c2=O)s1	/	14.7	1.9	-0.0884	2.97*	1.32	1.97	3.25
N#Cc1c(NC(=O)c2nc3ncccn3n2)sc2c1CCCCC2	64.3	-50.4	2.8	0.106	-1.8*	-4.29*	?	-39.9
COC(=O)c1c(NC(=O)CN2CCN(c3ccccc3)CC2)c2c(C)cccc2n1C	5.3	17.9	-0.3	0.358	4.53*	-0.101	-25.1*	?
CCOc1cccc(C2C(C(=O)c3ccc(C)o3)=C(O)C(=O)N2c2nccs2)c1 (centres undefined)	/	20.7	/	0.274	54.6*	-0.0225	822*	125*
